Screening results from PubChem BioAssay.
The list is not random: actives were taken first. Their share in the collection is about 1.6%.
PG9 binder: binders of HIV-1 gp120 antibody PG9, primary screen, biochemical, TR-FRET; HIV-1 gp120 / PG9 antibody interaction; TR-FRET gp120-PG9 antibody binding; inhibition, % at 6.7 µM; actives 0.43% (n = 360,000); in the data active = inhibition above about 8.5%
PKA-R1A activ: activators of PKA-R1A holoenzyme, primary screen, biochemical, fluorescence polarization, Cy5-IP20, bovine R1A, mouse PKAc; cAMP-dependent protein kinase type I-alpha regulatory subunit (Bos taurus) + …; PKA-R1A dissociation; scaled: DMSO 0%, 113 µM cGMP 100%; activation, % at 11.4 µM; actives 0.083% (n = 340,000); AID 504707, 2011;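 active = percent activation above the mean of all tested compounds plus 3 SD, cut at about 19% in these data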;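 also: higher means more PKAc released from R1A so a rise in polarization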
PKA-R2B act: activators of PKA-R2B holoenzyme, primary screen, biochemical, fluorescence polarization, Cy5-IP20, human. activation, % at 11.4 µM. PKA-R2B holoenzyme dissociation; R2B truncated from residue 108, S112A mutant; 0% DMSO only, 100% 113 µM cGMP. cAMP-dependent protein kinase catalytic subunit beta (Homo sapiens) + cAMP-dependent …. actives 0.079% (n = 340,000);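 active = activation above a cutoff set at the mean over all compounds plus 3 SD, cut at about 18% in these data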;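 also: higher means more holoenzyme dissociation and a rise in polarization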
Target sequence (P31323 whole entry, looked up, other chains not shown, the tested form may be a part): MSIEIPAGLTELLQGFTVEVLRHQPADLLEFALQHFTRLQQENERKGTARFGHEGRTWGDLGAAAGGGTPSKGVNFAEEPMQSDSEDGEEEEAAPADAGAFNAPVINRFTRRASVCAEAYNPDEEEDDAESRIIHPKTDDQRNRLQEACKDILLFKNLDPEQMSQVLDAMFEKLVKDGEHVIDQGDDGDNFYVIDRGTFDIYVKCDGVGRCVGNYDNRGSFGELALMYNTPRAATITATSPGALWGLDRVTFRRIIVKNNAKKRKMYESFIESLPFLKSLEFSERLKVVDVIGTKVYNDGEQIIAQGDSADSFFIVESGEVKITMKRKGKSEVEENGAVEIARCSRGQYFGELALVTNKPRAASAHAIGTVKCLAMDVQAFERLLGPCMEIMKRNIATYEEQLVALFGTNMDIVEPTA
Rev-erbA mod: modulators of Rev-erb alpha DNA binding, primary screen, biochemical, FITC-DNA, fluorescence polarization, uHTS. actives 0.79% (n = 370,000). Rev-erbα–FITC-DNA binding, 90 min. activity, % at 10 µM;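 active = activity above about 14%, limit read from the data; passing the limit was not always enough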;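 also: 0% = DMSO wells with 35 nM protein and 100% = DMSO wells with 750 nM protein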
NR2E3 ag-1: NR2E3 agonists in two-hybrid cells, primary screen, cell-based, luminescence, CHO-S, Gal4-NCOR/VP16-NR2E3. Photoreceptor-specific nuclear receptor (Homo sapiens), Q9Y5X4. luciferase. inhibition of corepressor binding, % at 3.98 µM. actives 0.35% (n = 360,000). AID 602229, 2012;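 active = inhibition above the mean of all tested compounds plus 3 SD, cut at about 70% in these data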;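 also: 0% = DMSO with NR2E3 transfected cells and 100% = cells lacking NR2E3 construct; higher means lower luciferase signal from less NR2E3 corepressor binding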
NR2E3 ag-2: inhibitors of NR2E3-RetCOR corepressor binding, primary screen, NR2E3 agonist project, biochemical, TR-FRET, GST-NR2E3, biotin-RetCOR | Photoreceptor-specific nuclear receptor (Homo sapiens), Q9Y5X4 | 1536-well | inhibition of corepressor binding, % at 4.78 µM | actives 0.12% (n = 320,000) | AID 2300, 2010;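 active = percent inhibition above the cutoff of mean plus 3 SD of all tested compounds, set per screening campaign, cut at about 20% in these data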;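 also: 0% = DMSO wells and 100% = biotin wells as full block of FRET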
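Material: NR2E3–RetCOR corepressor complex / Incubation: Compound–protein incubation for 5 h at 4 °C / Dosing: compound at 4.8 µM, single dose / Detection: time-resolved FRET / Benchmarks: high control biotin, low control 0.6% DMSO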
R2B FP artifact: fluorescence polarization artefacts, biochemical, artefact control for PKA-R2B activator project. actives 6% (n = 270). FP artifact counterscreen. activation, % at 11.4 µM. AID 504796, 2011. shares compounds with PKA-R2B act; in the data active = activation above about 20%;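 also: Cy5 labelled IP20 peptide probe with compound but no PKA protein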
PKA-R2B act conf: activators of PKA-R2B holoenzyme, confirmation, biochemical, fluorescence polarization, human; shares compounds with PKA-R2B act; PKA-R2B complex, activation; activation, % at 11.4 µM; actives 9% (n = 270); AID 504797, 2011; in the data active = activation above about 19%
Target sequence (P31323 whole entry, looked up): as the sequence (P31323 whole entry, looked up, other chains not shown, the tested form may be a part) above
* hit, by the source's call; / = no result given.

SMILES | PG9 binder | PKA-R1A activ | PKA-R2B act | Rev-erbA mod | NR2E3 ag-1 | NR2E3 ag-2 | R2B FP artifact | PKA-R2B act conf
COc1cccc(C(=O)Nc2ccc(C(F)(F)F)n(C)c2=O)c1 | -1 | 2 | -1 | 1 | -40 | 3 | / | /
Cc1cc(NC(=O)CSc2c3c(nc4ccccc24)CCC3)no1 | -2 | -1 | -7 | 5 | -24 | 0 | / | /
COc1ccc(NS(=O)(=O)c2cc(NC(=O)c3ccccc3F)ccc2N2CCCC2)cc1 | -1 | -10 | 19* | 5 | 3 | -1 | -3 | -3
CC(=O)NS(=O)(=O)c1ccc(N=NN2CCOCC2)cc1 | -1 | 3 | 23* | 0 | -21 | -2 | 1 | 9
COc1ccc(S(=O)(=O)Nc2ccc(NC(C)=O)cc2)cc1Br | 1 | 2 | 22* | 3 | -9 | 5 | 2 | 3
CCOC(=O)c1nn(-c2ccc(OCC)cc2)c2nc(CC(C)C)c(C#N)c(=O)n12 | 0 | -1 | 5 | 15 | 12 | 0 | / | /
Brc1ccc(/C=N/Nc2ncnc3c2cnn3Cc2ccccc2)cc1 | 0 | -4 | 22* | -6 | -10 | 0 | -1 | 3
COc1ccc(NC(=O)NCCCN2CCN(c3ccc(F)cc3)CC2)cc1OC | / | / | / | -5 | / | / | / | /
S=C(Nc1ccc(Cl)cc1)N(CCCN1CCOCC1)Cc1cccs1 | 0 | -1 | 22* | -2 | -31 | 3 | 2 | 5
c1ccc(CCNc2ncnc3sccc23)nc1 | 0 | -13 | 2 | -1 | 2 | 0 | / | /
COC[C@H]1CCCN1c1ccc2c(c1)O[C@H]1CCN(C1)S2(=O)=O | / | / | / | -1 | / | / | / | /
COc1cccc(CNC(=O)CCSCc2ccccc2F)c1 | 2 | 5 | 20* | 6 | -15 | 0 | -2 | -1
COC(=O)[C@@H](NC(=O)c1ccc(OC2CCN(Cc3ccccn3)CC2)cc1)C(C)C | 0 | 6 | 20* | 2 | -22 | 4 | -1 | -2
Nc1nc(-c2ccccc2)c(-c2ccccc2)n1N | 1 | -18 | -10 | 6 | 4 | -1 | / | /
Cc1cc(N2CCCC2=O)ccc1S(=O)(=O)N1CCOCC1 | -2 | 12 | 23* | -3 | -9 | -2 | 1 | 5
COc1cccc(CNC(=O)[C@H]2CCCN2C(=O)[C@H]2CCCN2C(=O)c2ccccc2)c1 | 0 | / | / | -5 | / | / | / | /
CCOc1ccc(NC(=O)CSc2nnnn2-c2ccc(C(N)=O)cc2)cc1 | -1 | -13 | 21* | 1 | 5 | 4 | 2 | -1
CN[C@H]1C[C@H]2c3[nH]c4c(-c5ccc6c(c5)OCO6)cccc4c3CCN2C[C@H]1[C@H](C)O | / | / | / | -1 | / | / | / | /
CCOc1ccc(Oc2ccc(-c3nnc(-c4ccccc4)o3)cc2[N+](=O)[O-])cc1 | 1 | 13 | 21* | -1 | 2 | 0 | -1 | -1
